# Experiments:
# [1] = biological target: T1, Angiotensin-converting enzyme (Oryctolagus cuniculus, UniProt P12822); assay: Inhibition of rabbit lung angiotensin I converting enzyme (ACE) using hippuryl-histidyl-leucine as substrate; settings: read-out: I50
# T1 sequence (P12822 whole entry): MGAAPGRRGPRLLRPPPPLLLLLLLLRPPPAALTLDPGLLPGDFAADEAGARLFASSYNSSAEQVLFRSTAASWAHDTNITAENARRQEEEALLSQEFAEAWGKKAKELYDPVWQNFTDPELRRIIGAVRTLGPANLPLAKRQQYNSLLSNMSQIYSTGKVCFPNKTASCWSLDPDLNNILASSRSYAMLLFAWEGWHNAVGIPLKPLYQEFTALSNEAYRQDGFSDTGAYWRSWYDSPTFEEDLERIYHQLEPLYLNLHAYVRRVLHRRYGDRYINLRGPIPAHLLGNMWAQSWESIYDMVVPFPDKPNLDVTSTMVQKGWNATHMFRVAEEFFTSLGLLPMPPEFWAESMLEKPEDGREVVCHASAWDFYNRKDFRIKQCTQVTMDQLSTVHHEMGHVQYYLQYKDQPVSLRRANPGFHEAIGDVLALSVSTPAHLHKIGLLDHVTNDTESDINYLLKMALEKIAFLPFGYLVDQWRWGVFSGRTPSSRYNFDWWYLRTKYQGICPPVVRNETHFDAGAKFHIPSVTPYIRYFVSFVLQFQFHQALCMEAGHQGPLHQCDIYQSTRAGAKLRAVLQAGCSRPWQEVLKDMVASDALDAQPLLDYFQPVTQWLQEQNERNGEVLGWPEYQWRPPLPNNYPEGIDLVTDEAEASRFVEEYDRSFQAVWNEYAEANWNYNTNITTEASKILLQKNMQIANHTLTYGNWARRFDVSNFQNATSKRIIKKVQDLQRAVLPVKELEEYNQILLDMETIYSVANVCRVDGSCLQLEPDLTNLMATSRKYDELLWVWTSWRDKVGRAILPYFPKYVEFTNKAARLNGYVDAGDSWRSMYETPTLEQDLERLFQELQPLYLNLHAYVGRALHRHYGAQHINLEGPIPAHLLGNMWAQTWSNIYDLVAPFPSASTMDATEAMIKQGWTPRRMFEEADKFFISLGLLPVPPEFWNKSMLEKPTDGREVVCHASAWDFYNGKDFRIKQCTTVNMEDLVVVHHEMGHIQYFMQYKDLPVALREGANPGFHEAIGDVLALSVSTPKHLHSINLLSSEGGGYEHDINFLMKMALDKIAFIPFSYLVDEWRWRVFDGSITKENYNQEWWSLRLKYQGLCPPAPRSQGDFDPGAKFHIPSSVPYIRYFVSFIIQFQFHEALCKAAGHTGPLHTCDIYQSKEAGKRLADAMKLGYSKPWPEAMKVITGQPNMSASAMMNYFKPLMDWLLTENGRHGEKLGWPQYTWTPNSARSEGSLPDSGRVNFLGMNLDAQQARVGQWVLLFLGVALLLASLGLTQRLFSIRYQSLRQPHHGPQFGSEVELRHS
# [2] = biological target: T2, Angiotensin-converting enzyme (Rattus norvegicus) (UniProt P47820); assay: In vivo dose required to produce 50% inhibition against angiotensin I in normotensive rat after intravenous administration; assay type: functional, organism-based
# T2 sequence (whole entry): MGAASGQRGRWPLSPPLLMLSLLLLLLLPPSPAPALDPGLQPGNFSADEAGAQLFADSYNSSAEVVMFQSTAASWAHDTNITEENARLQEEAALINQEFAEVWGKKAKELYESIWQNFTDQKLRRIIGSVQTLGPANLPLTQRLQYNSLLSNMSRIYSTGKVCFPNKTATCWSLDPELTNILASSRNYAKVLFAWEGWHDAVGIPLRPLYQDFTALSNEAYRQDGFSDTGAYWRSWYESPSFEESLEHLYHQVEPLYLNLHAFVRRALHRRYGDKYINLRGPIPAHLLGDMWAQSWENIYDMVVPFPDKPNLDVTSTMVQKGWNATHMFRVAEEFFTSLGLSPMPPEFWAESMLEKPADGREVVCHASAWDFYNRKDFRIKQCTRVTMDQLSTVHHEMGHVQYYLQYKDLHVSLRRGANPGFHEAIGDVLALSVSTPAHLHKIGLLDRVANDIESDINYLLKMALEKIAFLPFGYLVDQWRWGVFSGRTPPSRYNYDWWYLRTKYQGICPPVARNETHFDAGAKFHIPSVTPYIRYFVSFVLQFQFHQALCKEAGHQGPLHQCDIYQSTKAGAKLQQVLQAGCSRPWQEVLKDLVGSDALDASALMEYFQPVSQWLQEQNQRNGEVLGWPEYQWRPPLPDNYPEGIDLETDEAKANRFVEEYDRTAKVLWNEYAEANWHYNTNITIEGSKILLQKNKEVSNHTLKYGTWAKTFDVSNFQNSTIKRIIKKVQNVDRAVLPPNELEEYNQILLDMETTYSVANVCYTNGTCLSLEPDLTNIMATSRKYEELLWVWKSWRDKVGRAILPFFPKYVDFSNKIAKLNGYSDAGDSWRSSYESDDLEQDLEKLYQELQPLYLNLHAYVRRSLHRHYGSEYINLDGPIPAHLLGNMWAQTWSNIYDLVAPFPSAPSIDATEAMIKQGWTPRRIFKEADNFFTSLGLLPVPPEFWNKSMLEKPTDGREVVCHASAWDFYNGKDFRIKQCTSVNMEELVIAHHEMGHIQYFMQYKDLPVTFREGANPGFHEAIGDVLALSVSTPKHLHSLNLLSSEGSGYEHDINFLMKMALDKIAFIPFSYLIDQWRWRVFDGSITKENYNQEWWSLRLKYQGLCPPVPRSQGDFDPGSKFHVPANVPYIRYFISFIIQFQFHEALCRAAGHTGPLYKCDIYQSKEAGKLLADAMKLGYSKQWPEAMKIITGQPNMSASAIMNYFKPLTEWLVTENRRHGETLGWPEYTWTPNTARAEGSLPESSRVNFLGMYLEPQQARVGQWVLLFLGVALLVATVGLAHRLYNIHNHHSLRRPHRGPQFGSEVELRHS
# Procedure, shortened: (§1)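 Conscious, unrestrained male Sprague-Dawley rats (225–275 g) with indwelling aortic and vena caval catheters, recovered ≥2 weeks. […] Compound given iv in 0.1 mL water or 5% NaHCO3, responses followed up to 70 min. Maximum % inhibition is the mean of four rats per dose; ED50 interpolated from plots of ≥3 doses.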
# [3] = biological target: T2, Angiotensin-converting enzyme (Rattus norvegicus); assay: In vivo oral activity in normotensive rat and percent maximal inhibition of the angiotensin I pressor response; assay type: functional, organism-based
# Procedure, shortened: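 Catheterized conscious, unrestrained male Sprague-Dawley rats (225–275 g), recovered ≥2 weeks. […] Oral dose in 0.1 mL water, 5% NaHCO3 or 1% agar suspension. Aortic pressure read by transducer for up to 280 min. Maximum % inhibition is the mean of four animals per dose.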
# [4] = biological target: T2, Angiotensin-converting enzyme (Rattus norvegicus); assay: In vivo dose required to produce 50% inhibition against angiotensin I (AI) in normotensive rat after intravenous administration; assay type: functional, organism-based; procedure, shortened: as §1
Compound,IC50 [1] [nM],ED50 [2] [µmol/kg],inhibition [3] [%],ED50 [4] [µmol/kg]
NCCCC[C@H](OP(=O)(O)CCCCc1ccccc1)C(=O)N1CCS[C@H]1C(=O)O,81,0.163,50,–
NCCCC[C@H](OP(=O)(O)CCCCc1ccccc1)C(=O)N1CCC[C@H]1C(=O)O,–,0.063,90,–
NCCCC[C@H](OP(=O)(O)CCCCc1ccccc1)C(=O)N1CSC[C@H]1C(=O)O,91,0.124,46,–
NCCCC[C@H](OP(=O)(O)CCCCc1ccccc1)C(=O)N1C[C@H](C2CCCCC2)C[C@H]1C(=O)O,31,0.11,15,–
CS[C@H]1C[C@@H](C(=O)O)N(C(=O)[C@H](CCCCN)OP(=O)(O)CCCCc2ccccc2)C1,9.7,0.059,8,–
NCCCC[C@H](OP(=O)(O)CCCCc1ccccc1)C(=O)N1C[C@@H](C2CCCCC2)C[C@H]1C(=O)O,11,0.06,33,–
NCCCC[C@H](OP(=O)(O)CCCCc1ccccc1)C(=O)N1C[C@H](O)C[C@H]1C(=O)O,140,0.339,–,–
NCCCC[C@H](OP(=O)(O)CCCCc1ccccc1)C(=O)N1C[C@H](F)C[C@H]1C(=O)O,320,–,–,–
NCCCC[C@H](OP(=O)(O)CCCCc1ccccc1)C(=O)N1C[C@@H](Cc2ccccc2)C[C@H]1C(=O)O,1,0.026,14,–
CSC1(SC)C[C@@H](C(=O)O)N(C(=O)[C@H](CCCCN)OP(=O)(O)CCCCc2ccccc2)C1,16,0.14,45,–
NCCCC[C@H](OP(=O)(O)CCCCc1ccccc1)C(=O)N1C[C@H](Sc2ccccc2)C[C@H]1C(=O)O,2.6,0.066,11,–
NCCCC[C@H](OP(=O)(O)CCCCc1ccccc1)C(=O)N(CC(=O)O)c1ccc2c(c1)OCO2,24,0.1,69,–
NCCCC[C@H](OP(=O)(O)CCCCc1ccccc1)C(=O)N1C[C@H](c2ccccc2)C[C@H]1C(=O)O,270,–,–,–
COc1ccc(N(CC(=O)O)C(=O)[C@H](CCCCN)OP(=O)(O)CCCCc2ccccc2)cc1,39,0.043,40,–
NCCCC[C@H](OP(=O)(O)CCCCc1ccccc1)C(=O)N1C[C@@H](O)C[C@H]1C(=O)O,25,0.033,69,–
NCCCC[C@H](OP(=O)(O)CCCCc1ccccc1)C(=O)N1CC(F)(F)C[C@H]1C(=O)O,170,0.162,49,–
NCCCC[C@H](OP(=O)(O)CCCCc1ccccc1)C(=O)N1CC2(C[C@H]1C(=O)O)SCCS2,1.5,0.018,51,–
NCCCC[C@H](OP(=O)(O)CCCCc1ccccc1)C(=O)N1C[C@@H](F)C[C@H]1C(=O)O,160,–,–,–
NCCCC[C@H](OP(=O)(O)CCCCc1ccccc1)C(=O)N1COC[C@H]1C(=O)O,145,0.677,–,–
CS[C@@H]1C[C@@H](C(=O)O)N(C(=O)[C@H](CCCCN)OP(=O)(O)CCCCc2ccccc2)C1,9.3,0.031,16,–
NCCCC[C@H](OP(=O)(O)CCCCc1ccccc1)C(=O)N1c2ccccc2C[C@H]1C(=O)O,4.4,–,13,< 0.014
NCCCC[C@H](OP(=O)(O)CCCCc1ccccc1)C(=O)N(CC(=O)O)C1CCCCC1,22,0.106,31,–
NCCCC[C@H](OP(=O)(O)CCCCc1ccccc1)C(=O)N1[C@H](C(=O)O)C[C@@H]2CCCC[C@@H]21,28,0.1,14,–
NCCCC[C@H](OP(=O)(O)CCCCc1ccccc1)C(=O)N1C[C@@H](Sc2ccccc2)C[C@H]1C(=O)O,3,0.047,15,–
NCCCC[C@H](OP(=O)(O)CCCCc1ccccc1)C(=O)N1C[C@@H](c2ccccc2)C[C@H]1C(=O)O,3.5,0.037,58,–
COc1ccc(N(CC(=O)O)C(=O)[C@H](CCCCN)OP(=O)(O)CCCCc2ccccc2)cc1OC,35,0.04,62,–
NCCCC[C@H](OP(=O)(O)CCCCc1ccccc1)C(=O)N1CC=C[C@H]1C(=O)O,43,0.105,73,–
NCCCC[C@H](OP(=O)(O)CCCCc1ccccc1)C(=O)N1[C@H](C(=O)O)C[C@@H]2CCC[C@@H]21,26,–,41,0.035

# Reference: ChEMBL document CHEMBL1124773, “(Phosphinyloxy)acyl amino acid inhibitors of angiotensin converting enzyme. 2. Terminal amino acid analogues of (S)-1-[6-amino-2 [[hydroxy(4-phenylbutyl)phosphinyl]oxy]-1-oxohexyl]-L-proline” (J Med Chem, 1990)
